Measurements: PMC8883152 (Translational Vision Science & Technology, 2022)

Tests used:
Type in all cases: in vivo, C57BL/6 mice
[1] = system: MMP-2/TIMP-2 and MMP-9/TIMP-1 ratios; details: retinal extracts, normalized to α-tubulin
Summary of the method: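 Three mice per group were used (dexamethasone-induced hypertension, 21 days of topical dosing). Retinas were homogenised in RIPA buffer (pH 8.0) and centrifuged at 14,000g for 30 min at 4°C. Protein (10 µg/lane) was run on 10% SDS-PAGE and blotted. Membranes were probed overnight at room temperature for MMP-2, MMP-9, TIMP-1 and TIMP-2. Bands were detected by ECL densitometry and normalised to α-tubulin, and MMP-2/TIMP-2 and MMP-9/TIMP-1 ratios were calculated.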

[2] = system: Dex-induced OHT mouse model; experiment: IOP in dexamethasone-induced ocular hypertension mouse model; details: HL3501 0.04% BID, latanoprost 0.005% QD, or both
Summary of the method: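 IOP was read with a rebound tonometer on days 0, 1, 3, 5, 7, 10, 14, 17 and 21 in male C57BL/6 mice. Ocular hypertension was pre-induced by 0.1% dexamethasone (20 µL/eye, three times daily, 2 weeks; maintained throughout). Drops were test compound 0.04% BID, latanoprost 0.005% QD, or both 5 min apart, for 21 days. Groups had 8–10 mice. Basal IOP was taken before dexamethasone.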

[3] = system: fibronectin and α-SMA expression in the TM; details: after 21 days treatment
Summary of the method: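 Eye sections from dexamethasone-induced hypertensive C57BL/6 mice (21 days of topical dosing) were used. Sections were incubated overnight at room temperature with fibronectin and α-SMA antibodies (1:200) and washed in 0.1 M PBST. Fluorescent secondary antibodies (1:500) were applied for 1 h. Sections were DAPI-counterstained and imaged by fluorescence microscopy focused on the trabecular meshwork.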

RGCs = experiment: Hematoxylin and eosin staining of retinal sections; details: after 21 days treatment, H&E retinal cross-sections
Summary of the method: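 In dexamethasone-induced hypertensive C57BL/6 mice treated topically for 21 days, eyes were enucleated after euthanasia and fixed in 10% formalin for 24 h. They were paraffin-embedded and sectioned. Retinal sections were stained with hematoxylin (0.1% plus 10% ammonium) for 3–5 min, then 1% eosin Y for 1 min. Slides were dehydrated through ethanol and xylene and scanned to assess RGCs.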

[4] = system: Dex-induced OHT mouse model; experiment: Electroretinography; details: day 21, compared with vehicle-treated group
Summary of the method: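 Male C57BL/6 mice (11 weeks) received 0.1% dexamethasone eye drops (20 µL/eye) in both eyes three times daily for 2 weeks, continued through dosing. Test compound (0.04% BID), latanoprost (0.005% QD) or both were then given topically for 21 days, doses 5 min apart. ERG was run on both eyes of dark-adapted anaesthetised mice on days 0 and 21. A single white 0.3 log cd·s/m2 flash was used, and b-wave amplitude was measured.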

## CC(C)OC(=O)CCC/C=C\C[C@@H]1[C@@H](CC[C@@H](O)CCc2ccccc2)[C@H](O)C[C@@H]1O [Latanoprost, latanoprost]
[1]
  MMP-2/TIMP-2 ratio (in words): increased
  MMP-9/TIMP-1 ratio (in words): increased
[2]
  IOP effect over 3 weeks in Dex-induced OHT mouse model (in words): consistent IOP-lowering effect
[3]
  Fibronectin and α-SMA expression in the TM compared with vehicle (in words): suppressed
RGCs
  RGC loss (in words): less affected by RGC loss
[4]
  b-wave values on day 21 (in words): did not decrease as much
